Sampled rows, rich in hits. Any-hit rate of the full collection: about 2.2%.
PPC-1+TRAIL kill: kills PPC-1 cancer cells in the presence of TRAIL; hit rate 0.41% among 220,000; PPC-1 cells + TRAIL, ATPLite viability luminescence; cell killing (% activity), % at 4 µM or 5 µM; AID 1443;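 active means cell killing above 50% in the first pass at 4 µM, then a duplicate retest at 5 µM averaging 50% or more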;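 further: plate controls were cells with TRAIL plus DMSO for no effect and medium-only wells lacking cells for full effect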
APP 5'UTR act: activates APP 5'UTR luciferase reporter; SH-SY5Y APP 5'UTR luciferase reporter, luminescence; zero percent = DMSO vehicle wells; hit rate 1% among 190,000; AID 1276; activation, % at 2 µM;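 active means activation above a set limit, based on mean plus 3 SD of controls, cut at about 140% in these data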
FLuc stim CS: firefly luciferase counter-screen for stimulation assays; 200,000 tested, under 10 active; P08659; ATPlite luciferase biochemical, luminescence, 10 min; 0 = ATP-free wells, 1 = DMSO control; activation factor at 10 µM; AID 1027;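 active means luciferase activation factor, scaled between plate controls, of at least 2 with compound at 10 µM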
Target sequence (P08659 whole entry, looked up): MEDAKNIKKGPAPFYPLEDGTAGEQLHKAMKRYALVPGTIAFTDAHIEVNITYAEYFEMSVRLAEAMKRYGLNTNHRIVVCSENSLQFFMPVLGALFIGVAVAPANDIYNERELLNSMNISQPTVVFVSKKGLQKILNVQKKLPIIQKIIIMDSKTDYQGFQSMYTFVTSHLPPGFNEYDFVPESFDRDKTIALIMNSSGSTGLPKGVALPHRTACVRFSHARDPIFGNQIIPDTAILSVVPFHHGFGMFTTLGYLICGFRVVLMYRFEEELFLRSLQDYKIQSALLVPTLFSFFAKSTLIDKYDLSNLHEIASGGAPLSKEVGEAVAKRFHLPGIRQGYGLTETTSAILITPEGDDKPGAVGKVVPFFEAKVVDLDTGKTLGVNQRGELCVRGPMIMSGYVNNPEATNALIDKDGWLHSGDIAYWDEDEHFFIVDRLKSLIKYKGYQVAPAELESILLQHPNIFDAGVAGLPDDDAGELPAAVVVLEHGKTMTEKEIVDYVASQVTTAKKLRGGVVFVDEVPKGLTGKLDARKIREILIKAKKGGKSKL
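Material: Luciferase/luciferin reagent mix | Doses: Test compounds dosed from 2 mM stocks in 100% DMSO | Timing: 10 min incubation after luciferase reagent addition, room temperature | Measured by: Luminescence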
NF-kB neuron act: compounds increasing NF-kB expression in human neuronal cells. NF-kB reporter expression; hits give high values. fold change at 12.5 µM. hit rate 1.6% among 190,000. AID 1239; in the data active means fold change above about 3.3
FLuc inhib CS: counter-screen for luciferase assay inhibitors: firefly luciferase inhibition; ATPLite firefly luciferase biochemical luminescence, 10 min; inhibition, % at 10 µM; hit rate 1.5% among 200,000; AID 1006;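 active means inhibition above about 50% when tested at 10 µM, limit read from the data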
C8 TRAIL sens: caspase-8 TRAIL sensitization. NB7+C8 cells + TRAIL, ATPlite viability luminescence. inhibition (viability loss, TRAIL sensitization), % at 10 µM. hit rate 1% among 360,000. AID 624354;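 active means compounds causing at least 50% loss of cell viability in the single-dose screen, relative to plate controls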
Active calls of the source: *; nt = not tested or not shown.

SMILES	PPC-1+TRAIL kill	APP 5'UTR act	FLuc stim CS	NF-kB neuron act	FLuc inhib CS	C8 TRAIL sens
O=C(Nc1cccc(O)c1)C1CC(c2ccc(Cl)cc2)=NO1 (stereo unspecified)	nt	nt	nt	nt	nt	-9.3
CC(/C=N/NC(=O)c1cccs1)=C\c1ccco1	19.2	160.1*	0.4	5.55*	56.7*	2.2
CC1=NN(c2nc(-c3ccc(C)cc3)cs2)C(=O)C1N=Nc1ccccc1O (stereo unspecified)	23.4	-51.9	1	1.75	3.5	42.5
O=C(N=Nc1c(O)n(Cc2ccccc2)c2ccccc12)c1ccc(O)cc1	15.0	152.8*	0.5	2.45	50.7*	39.2
OCc1ccccc1SSc1ccccc1CO	nt	nt	nt	nt	nt	1.6
C/C(=N\NC(=O)CNC(=O)c1ccc2c(c1)OCCO2)c1ccco1	2.0	nt	nt	nt	nt	3.1
Cc1ccc(S(=O)(=O)N2CCN(C(=O)COC(=O)c3nc(Cl)ccc3Cl)CC2)c(C)c1	nt	nt	nt	nt	nt	14.4
NC(=O)NCCC1=CCCCC1	19.7	-16.9	1.1	1.03	-5.4	-6.8
COc1ccc(NC(=O)Nc2nc3ccccc3s2)cc1	-7.5	nt	nt	nt	nt	8.9
Cc1ccc(-c2cc(C(=O)N/N=C/c3cccnc3)c3ccccc3n2)cc1C	nt	nt	nt	nt	nt	61.3*
COc1cc2c(cc1OC)-c1nnc(C)n1C(C)(C)C2	66.2*	12.2	1	1.07	-3.7	-10.8
Cc1csc(NC(=O)c2ccco2)n1	-6.9	3.1	1	1.49	-3.8	-8.9
CCOc1cc(N2CCOCC2)c(OCC)cc1NC(=O)CN1CCCC1	-2.5	10.5	1	1.09	-4.7	-0.9
CCOC(=O)c1nn(-c2ccc(F)cc2)cc1O	2.8	8.1	0.8	1.45	24.0	6.8
O=C(CSc1nncn1-c1cccnc1)Nc1cccc(C(F)(F)F)c1	nt	nt	nt	nt	nt	-6.8
COc1ccccc1NC(=O)C1CCN(C(=O)c2ccco2)CC1	nt	nt	nt	nt	nt	-13.9
CC1Cc2ccccc2N1C(=O)c1nn(C)cc1Br (stereo unspecified)	2.8	13.2	1	0.96	-3.8	0.9
Cc1ccc2nc(N(CCCN(C)C)C(=O)c3ccc(S(=O)(=O)N4CCc5ccccc5C4)cc3)sc2c1	nt	nt	nt	nt	nt	76.5*
c1ccc2c(c1)CCN(c1nc3cc4c(cc3s1)OCO4)C2	22.7	150.8*	0.3	11.7*	69.2*	36.8
S=C(c1ccc(-c2cccc(Cl)c2)o1)N1CCOCC1	5.1	140.9*	0.7	5.7*	27.4	19.1
Cc1cccc2sc(N(CCCN(C)C)C(=O)c3ccc(S(=O)(=O)N4CCc5ccccc5C4)cc3)nc12	nt	nt	nt	nt	nt	43.6
Oc1cc(NCc2ccc(F)cc2)cc2cccnc12	nt	nt	nt	nt	nt	54.2*
CCOc1ccc(/C=N/NC(=O)c2cc(-c3ccco3)nc3ccccc23)cc1	2.6	-17.5	0.5	1.31	53.4*	14.2
COc1cccc(NC(=O)c2ccc3c(c2)OCO3)c1	nt	nt	nt	nt	nt	53.2*
CCCCCCCCCCCCC/C=C/[C@@H](O)[C@@H](N)CO	nt	nt	nt	nt	nt	71.2*
SMILES	PPC-1+TRAIL kill	APP 5'UTR act	FLuc stim CS	NF-kB neuron act	FLuc inhib CS	C8 TRAIL sens
O=C(Nc1ccc2nc(-c3ccccc3)[nH]c2c1)c1cccs1	0.9	45.8	0.7	0.46	34.9	24.7
O=C1C(=C(I)I)c2ccccc2-c2ccccc21	nt	nt	nt	nt	nt	93.7*
COCCn1c(C)cc(C(=O)CSc2nnc3ccccn23)c1C	17.8	nt	0.7	0.67	29.0	16.4
CCCOC(=O)c1ccc(NC(=O)c2ccoc2C)cc1	26.5	114.9	0.9	3.46*	9.2	15.1
O=C(CN1CCCCC1)Nc1ccc(S(=O)(=O)NC2CCCCC2)cc1	23.4	-4.8	1	0.98	-3.4	-12.5
O=C(Nc1ccccc1O)c1ccc(NS(=O)(=O)c2cccc3cccnc23)cc1	19.4	46.7	1	11.8*	-2.0	1.1
O=C(OCCc1cc2ccccc2c(=O)o1)c1cccc(Br)c1	nt	nt	nt	nt	nt	11.4
COC(=O)CSc1nc2cc3c(cc2cc1C#N)OCO3	8.8	170.0*	1.1	6.76*	-6.7	13.8
CSc1ccccc1NC(=O)C1=CC(c2cccs2)=NS(=O)(=O)N1C	nt	nt	nt	nt	nt	-8.0
Cc1cccc(C(=O)NCC(c2cccs2)N2CCOCC2)c1 (stereo unspecified)	nt	nt	nt	nt	nt	10.4
C=CCONC(=O)c1cc(OCC(F)(F)F)ccc1OCC(F)(F)F	15.2	4.8	1.1	1.13	-7.9	13.4
CCOC(=O)CSc1nc2cc(C)ccc2cc1C#N	14.4	134.6	1.1	7.08*	-5.5	52.6*
COCCn1c(C)cc(C(=O)CSc2nc3ccccc3o2)c1C	9.9	177.3*	0.8	1.84	17.7	21.1
CN(C)CCOc1cc(Cl)cc(Cl)c1	19.5	14.7	1	4.25*	-1.5	-4.6
CCOc1ccc2nc(NC(=O)Nc3ccccc3)sc2c1	-5.3	147.8*	0.9	2.46	13.3	16.3
COc1cccc(/C=N/Nc2nn3cnnc3c3ccccc23)c1	37.3	-7.9	0.3	0.5	70.7*	63.8*
O=[N+]([O-])c1ccccc1/C=C/C=N/N1CCCCC1	15.7	99.2	0.5	4.48*	46.3	11.9
COc1ccc(CNc2nc3ccccc3n2C)c(OC)c1	-4.1	119.8	0.7	3.43*	26.2	11.2
Cc1ccc(Cc2nnc3n(-c4cccc(C)c4)nc(C(=O)c4ccccc4)n3c2=O)cc1	32.9	-15.1	1.1	0.79	-7.5	7.9
COc1ccc2cc3cc(C(=O)N4CCCCCC4)oc3nc2c1	nt	nt	nt	nt	nt	49.8*
Cc1cc(C(=O)COC(=O)c2ccc(O)cc2)c(C)n1CC1CCCO1 (stereo unspecified)	21.5	81.5	0.5	2.13	52.6*	28.1
CCN(CC1CCCN(CCc2cccc(OC)c2)C1)C(=O)c1ccoc1 (stereo unspecified)	nt	nt	nt	nt	nt	-5.3
COc1ccc2sc(N(CCCN(C)C)C(=O)c3ccc(S(=O)(=O)N4CCCC4)cc3)nc2c1	nt	nt	nt	nt	nt	16.0
CCCCCCCCCCCCCCC(O)C[N+](C)(CCO)CCO (stereo unspecified)	nt	nt	nt	nt	nt	87.8*
Cc1ccc2oc(C(=O)NCCCN3CCOCC3)c(C)c2c1	nt	nt	nt	nt	nt	0.2
O=C1C(C=Nc2ccccc2)=C(O)c2ccccc21	29.0	102.7	0.1	2.57	85.8*	49.9*
CC(=O)c1cnc2cc(-c3ccc(Cl)cc3)nn2c1C	-5.8	42.1	0.9	3.59*	13.3	-13.4
Cc1ccc(/C=N/NC(=O)c2cc(C)oc2C)cc1	43.5	nt	nt	nt	nt	50.2*
CCOC(=O)C1CCCN(C(=O)c2ccc3c(c2)C(C)(C)CCC3(C)C)CC1 (stereo unspecified)	nt	nt	nt	nt	nt	16.3
CCCCOc1ccc(-c2nnc(-c3ccncc3)o2)cc1	-39.8	76.8	1	1.43	1.5	14.3

From PubChem BioAssay
